Measured values published in paper PMC3975472 (Biomolecules & Therapeutics, 2014).
Structures can show the parent of a compound that is named as a salt.

What was measured:
[1] = tested on: 9 cytochrome P450 (CYP) family members (CYP1A2, CYP2A6, CYP2B6, CYP2C8, CYP2C9, CYP2C19, CYP2D6, CYP2E1, and CYP3A4); assay: Cocktail probe assay in pooled HLMs, all 9 CYP isoforms together; assay type: in vitro ADME, human; details: 0–50 μM, 37°C 60 min
Method in brief: (§1)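 Pooled HLMs (0.1 mg) in 0.1 M potassium phosphate, pH 7.4, with cocktail probe substrates, NADPH-generating system and test compound (0.1–25 μM, six levels). Pre-incubation with NADPH for 0 or 15 min (reference inhibitor: 20 min), then 60 min at 37°C. Stopped with acidified acetonitrile plus terfenadine internal standard; metabolites by LC-MS/MS (MRM). IC50 from percent activity vs log[I]; duplicates.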

CYP1A2 = biological target: T1, CYP1A2 (Homo sapiens, UniProt P05177); assay: Cocktail probe assay in pooled HLMs: CYP1A2-catalyzed phenacetin O-deethylase; assay type: in vitro ADME; details: pre-incubation 20 min with NADPH, mean of duplicates
T1 sequence (P05177 1-516): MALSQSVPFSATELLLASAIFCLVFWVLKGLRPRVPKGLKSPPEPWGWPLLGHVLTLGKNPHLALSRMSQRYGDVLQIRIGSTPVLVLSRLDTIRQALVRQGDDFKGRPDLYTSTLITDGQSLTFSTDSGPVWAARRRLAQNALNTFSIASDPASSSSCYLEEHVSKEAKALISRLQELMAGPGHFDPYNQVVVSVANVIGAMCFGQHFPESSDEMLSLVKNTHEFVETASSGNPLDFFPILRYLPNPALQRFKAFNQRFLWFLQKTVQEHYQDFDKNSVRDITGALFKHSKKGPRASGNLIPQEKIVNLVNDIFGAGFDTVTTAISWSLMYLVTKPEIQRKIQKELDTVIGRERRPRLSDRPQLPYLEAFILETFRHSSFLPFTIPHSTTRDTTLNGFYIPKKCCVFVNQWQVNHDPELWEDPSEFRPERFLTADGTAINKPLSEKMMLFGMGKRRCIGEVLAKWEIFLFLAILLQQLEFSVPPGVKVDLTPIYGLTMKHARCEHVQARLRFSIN
Method in brief: as §1

CYP2A6 = biological target: T2, CYP2A6 (Homo sapiens, UniProt P11509); assay: Cocktail probe assay in pooled HLMs: CYP2A6-catalyzed coumarin 7-hydroxylase; assay type: in vitro ADME; details: pre-incubation 20 min with NADPH, mean of duplicates
T2 sequence (P11509 1-494): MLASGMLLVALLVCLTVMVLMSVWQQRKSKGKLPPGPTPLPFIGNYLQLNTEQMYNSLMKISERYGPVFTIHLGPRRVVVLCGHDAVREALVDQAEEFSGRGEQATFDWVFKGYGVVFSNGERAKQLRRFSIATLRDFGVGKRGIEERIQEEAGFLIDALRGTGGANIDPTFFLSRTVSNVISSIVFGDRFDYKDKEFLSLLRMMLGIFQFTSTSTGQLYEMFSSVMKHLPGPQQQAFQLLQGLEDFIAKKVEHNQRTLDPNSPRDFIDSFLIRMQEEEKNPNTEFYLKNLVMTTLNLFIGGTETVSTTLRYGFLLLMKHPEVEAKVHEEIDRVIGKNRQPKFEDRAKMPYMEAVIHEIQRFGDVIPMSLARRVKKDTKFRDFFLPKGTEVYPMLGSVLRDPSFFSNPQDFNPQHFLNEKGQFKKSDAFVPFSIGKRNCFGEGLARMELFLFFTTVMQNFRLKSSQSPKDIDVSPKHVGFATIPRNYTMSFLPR
Method in brief: as §1

CYP2B6 = biological target: T3, CYP2B6 (Homo sapiens, UniProt P20813); assay: Cocktail probe assay in pooled HLMs: CYP2B6-catalyzed bupropion hydroxylase; assay type: in vitro ADME; details: pre-incubation 20 min with NADPH, mean of duplicates
T3 sequence (P20813 1-491): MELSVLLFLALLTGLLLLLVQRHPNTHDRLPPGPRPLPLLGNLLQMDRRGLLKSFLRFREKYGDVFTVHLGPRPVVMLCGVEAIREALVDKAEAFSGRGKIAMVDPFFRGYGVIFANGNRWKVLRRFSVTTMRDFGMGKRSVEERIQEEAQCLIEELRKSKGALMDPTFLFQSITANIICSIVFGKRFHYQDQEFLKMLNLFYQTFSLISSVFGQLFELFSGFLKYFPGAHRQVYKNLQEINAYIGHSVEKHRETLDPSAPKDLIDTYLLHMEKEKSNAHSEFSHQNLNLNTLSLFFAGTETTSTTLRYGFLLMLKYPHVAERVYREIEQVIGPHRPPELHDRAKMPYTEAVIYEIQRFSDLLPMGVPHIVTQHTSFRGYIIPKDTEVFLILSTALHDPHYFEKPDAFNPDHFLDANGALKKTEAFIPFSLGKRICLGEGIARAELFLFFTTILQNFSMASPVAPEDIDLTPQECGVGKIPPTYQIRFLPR
Method in brief: as §1

CYP2C8 = biological target: T4, CYP2C8 (Homo sapiens, UniProt P10632); assay: Cocktail probe assay in pooled HLMs: CYP2C8-catalyzed amodiaquine N-deethylase; assay type: in vitro ADME; details: pre-incubation 20 min with NADPH, mean of duplicates
T4 sequence (P10632 1-490): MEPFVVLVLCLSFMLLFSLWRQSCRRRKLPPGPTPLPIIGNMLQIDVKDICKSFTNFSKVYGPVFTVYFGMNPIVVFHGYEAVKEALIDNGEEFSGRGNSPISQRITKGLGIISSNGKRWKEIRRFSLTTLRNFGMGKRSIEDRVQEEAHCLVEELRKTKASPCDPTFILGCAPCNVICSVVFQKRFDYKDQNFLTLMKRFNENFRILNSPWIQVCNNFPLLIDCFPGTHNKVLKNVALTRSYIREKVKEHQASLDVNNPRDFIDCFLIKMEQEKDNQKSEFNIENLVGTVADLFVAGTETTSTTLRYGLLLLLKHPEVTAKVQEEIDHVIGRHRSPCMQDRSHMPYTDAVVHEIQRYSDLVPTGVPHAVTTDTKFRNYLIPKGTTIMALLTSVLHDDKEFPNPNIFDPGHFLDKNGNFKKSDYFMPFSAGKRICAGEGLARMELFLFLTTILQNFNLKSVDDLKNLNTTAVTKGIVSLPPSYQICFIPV
Method in brief: as §1

CYP2C9 = CYP2C9 (Homo sapiens, UniProt P11712); assay: Cocktail probe assay in pooled HLMs: CYP2C9-catalyzed diclofenac 4′-hydroxylase; assay type: in vitro ADME; details: pre-incubation 20 min with NADPH, mean of duplicates
CYP2C9, sequence (P11712 whole entry): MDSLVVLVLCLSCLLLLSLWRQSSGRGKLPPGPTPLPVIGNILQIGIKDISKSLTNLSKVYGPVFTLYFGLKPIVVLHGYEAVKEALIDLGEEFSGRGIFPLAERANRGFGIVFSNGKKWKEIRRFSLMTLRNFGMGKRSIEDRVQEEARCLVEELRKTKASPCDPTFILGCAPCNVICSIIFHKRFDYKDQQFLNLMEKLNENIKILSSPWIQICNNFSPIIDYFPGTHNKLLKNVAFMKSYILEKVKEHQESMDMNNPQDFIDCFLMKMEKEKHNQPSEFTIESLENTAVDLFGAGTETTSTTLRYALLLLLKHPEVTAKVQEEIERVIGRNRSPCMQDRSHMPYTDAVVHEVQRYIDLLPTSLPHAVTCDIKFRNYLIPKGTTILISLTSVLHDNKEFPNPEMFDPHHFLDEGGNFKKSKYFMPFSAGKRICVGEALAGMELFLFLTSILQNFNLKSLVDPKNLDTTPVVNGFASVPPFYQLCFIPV
Method in brief: as §1

CYP2C19 = CYP2C19 (Homo sapiens, UniProt P33261); assay: Cocktail probe assay in pooled HLMs: CYP2C19-catalyzed omeprazole 5-hydroxylase; assay type: in vitro ADME; details: pre-incubation 20 min with NADPH, mean of duplicates
CYP2C19, sequence (P33261 whole entry): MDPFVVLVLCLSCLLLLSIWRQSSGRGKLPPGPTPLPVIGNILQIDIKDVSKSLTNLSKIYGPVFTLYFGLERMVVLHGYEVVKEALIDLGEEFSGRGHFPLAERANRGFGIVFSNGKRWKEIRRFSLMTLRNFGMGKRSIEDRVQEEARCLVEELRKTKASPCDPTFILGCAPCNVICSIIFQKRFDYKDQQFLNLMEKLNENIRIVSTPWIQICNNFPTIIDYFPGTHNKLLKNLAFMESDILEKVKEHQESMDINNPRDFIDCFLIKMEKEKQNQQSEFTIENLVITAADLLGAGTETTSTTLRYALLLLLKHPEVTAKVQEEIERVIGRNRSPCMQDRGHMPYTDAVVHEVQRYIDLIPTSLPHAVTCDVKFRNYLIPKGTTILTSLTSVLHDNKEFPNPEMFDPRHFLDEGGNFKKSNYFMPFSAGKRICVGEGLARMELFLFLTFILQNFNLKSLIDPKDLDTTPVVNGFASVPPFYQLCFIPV
Method in brief: as §1

CYP2D6 = CYP2D6 (Homo sapiens, UniProt P10635); assay type: in vitro ADME; details: IC50, HLMs, pre-incubation 20 min with NADPH, mean of duplicates
CYP2D6, sequence (P10635 whole entry): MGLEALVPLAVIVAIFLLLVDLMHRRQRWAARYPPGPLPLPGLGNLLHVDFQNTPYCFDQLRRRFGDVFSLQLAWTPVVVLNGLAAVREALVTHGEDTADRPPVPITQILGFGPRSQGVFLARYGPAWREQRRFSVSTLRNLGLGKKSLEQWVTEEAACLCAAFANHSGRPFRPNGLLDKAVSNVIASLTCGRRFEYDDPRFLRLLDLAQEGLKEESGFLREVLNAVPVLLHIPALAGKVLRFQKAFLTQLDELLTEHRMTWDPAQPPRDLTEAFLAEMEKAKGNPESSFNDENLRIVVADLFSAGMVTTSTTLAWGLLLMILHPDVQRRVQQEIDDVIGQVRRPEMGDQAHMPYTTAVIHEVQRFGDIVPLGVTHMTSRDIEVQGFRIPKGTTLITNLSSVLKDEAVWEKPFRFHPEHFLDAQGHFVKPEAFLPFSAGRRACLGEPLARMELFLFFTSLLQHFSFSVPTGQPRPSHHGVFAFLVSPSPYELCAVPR
Method in brief: as §1

CYP2E1 = CYP2E1 (Homo sapiens, UniProt P05181); assay type: in vitro ADME; details: IC50, HLMs, pre-incubation 20 min with NADPH, mean of duplicates
CYP2E1, sequence (P05181 whole entry): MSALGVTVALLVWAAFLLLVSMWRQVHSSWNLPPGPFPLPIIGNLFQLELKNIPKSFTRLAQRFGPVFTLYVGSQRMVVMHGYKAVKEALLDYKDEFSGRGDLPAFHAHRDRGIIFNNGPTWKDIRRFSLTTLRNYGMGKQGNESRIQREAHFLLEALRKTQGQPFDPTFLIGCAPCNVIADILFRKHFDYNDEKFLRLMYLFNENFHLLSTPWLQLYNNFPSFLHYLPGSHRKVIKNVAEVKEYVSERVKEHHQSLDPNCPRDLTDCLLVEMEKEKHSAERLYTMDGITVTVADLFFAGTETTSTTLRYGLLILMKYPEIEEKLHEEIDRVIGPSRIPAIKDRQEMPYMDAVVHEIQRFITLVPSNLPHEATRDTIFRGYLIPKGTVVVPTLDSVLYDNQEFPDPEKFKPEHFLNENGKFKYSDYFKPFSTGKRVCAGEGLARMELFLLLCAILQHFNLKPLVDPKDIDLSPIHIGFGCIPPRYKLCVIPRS
Method in brief: as §1

Row | inhibitory effects on the activities of all 9 CYPs [1] | IC50 (CYP1A2) [µM] | IC50 (CYP2A6) [µM] | IC50 (CYP2B6) [nM] | IC50 (CYP2C8) [µM] | IC50 (CYP2C9) [µM] | IC50 (CYP2C19) [nM] | IC50 (CYP2D6) [µM] | IC50 (CYP2E1) [µM] | Compound
1 | weak inhibitory effects | – | – | – | – | – | – | – | – | CC(=O)Oc1c2oc3cc(O)c(O)cc3c2c(OC(C)=O)c2oc3cc(O)c(O)cc3c12 [Polyozellin, polyozellin]
2 | – | > 50 | > 50 | 900 | 26.5 | 33.4 | 2100 | 3.5 | > 50 | CCCC(C(=O)OCCN(CC)CC)(c1ccccc1)c1ccccc1 [SKF-525A, 2-diethylaminoethyl-2,2-diphenylvalerate-HCl]
